ChEMBL document CHEMBL4689842, “EUbOPEN Chemogenomics Library wave 1” (2021)

Tested on: HEK-293T
Test: Multiplex assay against HEK293T;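 for Population Tubulin-Different-Phenotype (%): share of the cells with healthy nuclei that show this phenotype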
Format: toxicity, cell-based
Details: human
Procedure, shortened: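 Phenotypes for tubulin, mitochondrial mass and membrane permeability are expressed as per cents of healthy-nucleus cells. Cells were stained live at seeding with Hoechst33342, BioTracker Green Microtubule Cytoskeleton Dye, MitoTracker Red and Annexin V Alexa Fluor 680, then imaged after compound addition on a CQ1 microscope at 37°C and 5% CO2. Machine-learning gating in CellPathfinder separated Hoechst high-intensity objects from normal cells, divided normal cells by nuclear state (healthy, pyknosed, fragmented) and divided pyknosed cells into mitotic or apoptotic.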

[1] = 12 h, 1 µM, compound concentration 1 uM, replicate 1
[2] = 12 h, 1 µM, compound concentration 1 uM, replicate 2
[3] = 12 h, 10 µM, compound concentration 10 uM, replicate 1
[4] = 12 h, 10 µM, compound concentration 10 uM, replicate 2
[5] = 24 h, 1 µM, compound concentration 1 uM, replicate 1
[6] = 24 h, 1 µM, compound concentration 1 uM, replicate 2
[7] = 24 h, 10 µM, compound concentration 10 uM, replicate 1
[8] = 24 h, 10 µM, compound concentration 10 uM, replicate 2

## CNC(=O)Nc1ccc2c(c1)[C@@]1(CC2)OC(=O)N(CC(=O)N(Cc2ccc(F)cc2)[C@@H](C)C(F)(F)F)C1=O [A-486]
[1]
  Population Apoptotic (%): 25%
  Population Fragmented Nuclei (%): 17%
  Population Healthy Nuclei (%): 47%
  Population Hoechst High Intensity Objects (%): 15%
  Population Membrane Permeable-Phenotype (%): 17%
  Population Mitochondria Different-Phenotype (%): 15%
  Population Mitotic Cells (%): 74%
  Population Normal (%): 84%
  Population Pyknosed Nuclei (%): 35%
  Population Tubulin-Different-Phenotype (%): 48%
  Total Cell Count: 632
[2]
  Population Apoptotic (%): 12%
  Population Fragmented Nuclei (%): 4%
  Population Healthy Nuclei (%): 82%
  Population Hoechst High Intensity Objects (%): 2%
  Population Membrane Permeable-Phenotype (%): 29%
  Population Mitochondria Different-Phenotype (%): 21%
  Population Mitotic Cells (%): 87%
  Population Normal (%): 97%
  Population Pyknosed Nuclei (%): 13%
  Population Tubulin-Different-Phenotype (%): 88%
  Total Cell Count: 1325
[3]
  Population Apoptotic (%): 14%
  Population Fragmented Nuclei (%): 20%
  Population Healthy Nuclei (%): 57%
  Population Hoechst High Intensity Objects (%): 17%
  Population Membrane Permeable-Phenotype (%): 7%
  Population Mitochondria Different-Phenotype (%): 6%
  Population Mitotic Cells (%): 85%
  Population Normal (%): 82%
  Population Pyknosed Nuclei (%): 22%
  Population Tubulin-Different-Phenotype (%): 4%
  Total Cell Count: 510
[4]
  Population Apoptotic (%): 5%
  Population Fragmented Nuclei (%): 9%
  Population Healthy Nuclei (%): 85%
  Population Hoechst High Intensity Objects (%): 1%
  Population Membrane Permeable-Phenotype (%): 2%
  Population Mitochondria Different-Phenotype (%): 8%
  Population Mitotic Cells (%): 95%
  Population Normal (%): 98%
  Population Pyknosed Nuclei (%): 4%
  Population Tubulin-Different-Phenotype (%): 13%
  Total Cell Count: 1787
[5]
  Population Apoptotic (%): 24%
  Population Fragmented Nuclei (%): 12%
  Population Healthy Nuclei (%): 73%
  Population Hoechst High Intensity Objects (%): 10%
  Population Membrane Permeable-Phenotype (%): 25%
  Population Mitochondria Different-Phenotype (%): 11%
  Population Mitotic Cells (%): 75%
  Population Normal (%): 89%
  Population Pyknosed Nuclei (%): 14%
  Population Tubulin-Different-Phenotype (%): 67%
  Total Cell Count: 669
[6]
  Population Apoptotic (%): 6%
  Population Fragmented Nuclei (%): 14%
  Population Healthy Nuclei (%): 79%
  Population Hoechst High Intensity Objects (%): 3%
  Population Membrane Permeable-Phenotype (%): 36%
  Population Mitochondria Different-Phenotype (%): 10%
  Population Mitotic Cells (%): 93%
  Population Normal (%): 96%
  Population Pyknosed Nuclei (%): 5%
  Population Tubulin-Different-Phenotype (%): 89%
  Total Cell Count: 1891
[7]
  Population Apoptotic (%): 33%
  Population Fragmented Nuclei (%): 15%
  Population Healthy Nuclei (%): 75%
  Population Hoechst High Intensity Objects (%): 9%
  Population Membrane Permeable-Phenotype (%): 8%
  Population Mitochondria Different-Phenotype (%): 4%
  Population Mitotic Cells (%): 66%
  Population Normal (%): 90%
  Population Pyknosed Nuclei (%): 9%
  Population Tubulin-Different-Phenotype (%): 10%
  Total Cell Count: 551
[8]
  Population Apoptotic (%): 7%
  Population Fragmented Nuclei (%): 25%
  Population Healthy Nuclei (%): 72%
  Population Hoechst High Intensity Objects (%): 2%
  Population Membrane Permeable-Phenotype (%): 7%
  Population Mitochondria Different-Phenotype (%): 2%
  Population Mitotic Cells (%): 92%
  Population Normal (%): 97%
  Population Pyknosed Nuclei (%): 1%
  Population Tubulin-Different-Phenotype (%): 13%
  Total Cell Count: 3041
